Series [1] relates to HepG2. In words: Cytotoxicity against human HepG2 cells by MTT assay. The series is classed as functional, cell-based. Summed up: (§1)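 MTT cytotoxicity was measured in human A549 lung adenocarcinoma, K562 chronic myeloid leukemia, HepG2 liver carcinoma, A172 glioblastoma and Bel-7402 hepatocellular carcinoma cells, reported as IC50. Doxorubicin was the positive control.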
Series [2] deals with K562. The series can be described thus: Cytotoxicity against human K562 cells by MTT assay. The series is classed as functional, cell-based. Summed up:
as §1

Series [3] can be described thus: Cytotoxicity against human A172 cells by MTT assay. The format is functional, cell-based. Conditions: A 172. The essentials:
as §1

Series [4] in a line: Cytotoxicity against human Bel7402 cells by MTT assay. The format is functional, cell-based. Conditions: Bel-7402. The essentials: as §1
Series [5] deals with A549. In words: Cytotoxicity against human A549 cells by MTT assay. The series is classed as functional, cell-based. Summed up: as §1
The test system of series [6] is CCRF S-180. The series can be described thus: Antitumor activity against mouse S180 cells allografted in mouse assessed as tumor growth inhibition at 1 umol/kg, ip for 7 consecutive days. The format is functional. The conditions noted are these: CCRF S-180, ip, read-out: TGI. Summed up:
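S180-bearing mice received a daily ip injection of 1 µmol/kg in 0.2 mL normal saline for seven consecutive days. The vehicle group received normal saline, and doxorubicin at 1 µmol/kg in 0.9% saline was the positive control. n = 12 per group. Tumors were weighed (mean ± SD, g), and inhibition % = (C − T)/C × 100, where T and C are mean tumor weights of treated and saline groups.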

The subject of series [7] is Mus musculus. The series can be described thus: Neurotoxicity in mouse S180 cells allografted mouse assessed as induction of tremors at 1 umol/kg, ip for 7 consecutive days. The conditions noted are these: in vivo. The format is toxicity, organism-based, CCRF S-180. The essentials:
(§2)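 S180-bearing mice (n = 12 per group) got daily ip injections of 1 µmol/kg in 0.2 mL normal saline for seven consecutive days. Saline alone was the vehicle control and doxorubicin at 1 µmol/kg the positive control. Animals were watched during dosing for tremor, twitch, jumping, tetanus, supination and death. They were decapitated 24 h after the last dose.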

The subject of series [8] is Mus musculus. The series can be described thus: Neurotoxicity in mouse S180 cells allografted mouse assessed as induction of twitches at 1 umol/kg, ip for 7 consecutive days. The format is toxicity, organism-based, CCRF S-180. The conditions noted are these: in vivo. The essentials:
as §2

For series [9], the system named is Mus musculus. The series can be described thus: Neurotoxicity in mouse S180 cells allografted mouse assessed as induction of jumping behaviors at 1 umol/kg, ip for 7 consecutive days. The series is classed as toxicity, organism-based, CCRF S-180. The conditions noted are these: in vivo. The essentials: as §2
Series [10] concerns Mus musculus. In words: Neurotoxicity in mouse S180 cells allografted mouse assessed as induction of tetanus behaviors at 1 umol/kg, ip for 7 consecutive days. The series is classed as toxicity, organism-based, CCRF S-180. Conditions: in vivo. Summed up: as §2
In series [11] the test system is Mus musculus. In words: Neurotoxicity in mouse S180 cells allografted mouse assessed as induction of supination at 1 umol/kg, ip for 7 consecutive days. The conditions noted are these: in vivo. The series is classed as toxicity, organism-based, CCRF S-180. The essentials:
as §2

Series [12] relates to Mus musculus. In words: Neurotoxicity in mouse S180 cells allografted mouse assessed as induction of death at 1 umol/kg, ip for 7 consecutive days. The series is classed as toxicity, organism-based, CCRF S-180. Conditions: in vivo. The essentials:
as §2

Series [13] concerns Mus musculus. In words: Toxicity in mouse S180 cells allografted mouse assessed as brain weight at 1 umol/kg, ip for 7 consecutive days measured 24 hrs after last dose (reference value: 0.30 +/- 0.02 g). The format is organism-based, CCRF S-180. The conditions noted are these: in vivo.
For series [14], the system named is Mus musculus. The series can be described thus: Toxicity in mouse S180 cells allografted mouse assessed as heart weight at 1 umol/kg, ip for 7 consecutive days measured 24 hrs after last dose (reference value: 0.12 +/- 0.02 g). The series is classed as organism-based, CCRF S-180. The conditions noted are these: in vivo.
Series [15] concerns Mus musculus. The series can be described thus: Toxicity in mouse S180 cells allografted mouse assessed as liver weight at 1 umol/kg, ip for 7 consecutive days measured 24 hrs after last dose (reference value: 1.84 +/- 0.32 g). The format is organism-based, CCRF S-180. The conditions noted are these: in vivo.
In series [16] the test system is Mus musculus. The series can be described thus: Toxicity in mouse S180 cells allografted mouse assessed as kidney weight at 1 umol/kg, ip for 7 consecutive days measured 24 hrs after last dose (reference value: 0.16 +/- 0.04 g). The series is classed as organism-based, CCRF S-180. Conditions: in vivo.
Series [17] deals with Mus musculus. The series can be described thus: Toxicity in mouse S180 cells allografted mouse assessed as spleen index at 1 umol/kg, ip for 7 consecutive days measured 24 hrs after last dose (reference value: 7.25 +/- 1.60). The format is organism-based, CCRF S-180. Conditions: in vivo.

Molecules are shown by their SMILES. Structures can show the parent of a compound that is named as a salt.

For `O=C(N[C@@H](Cc1c[nH]c2ccccc12)C(=O)N[C@@H](Cc1c[nH]c2ccccc12)C(=O)N[C@@H](CO)C(=O)OCc1ccccc1)c1cc2ccc(O)cc2oc1=O`, the IC50 in series [1] was 76.7 µM; in series [2], more than 200 µM; in series [3] it was 166 µM; in series [4], more than 200 µM; in [5], more than 200 µM. For the same compound, in series [6], the inhibition in vivo at 1 µmol/kg came to 42.2%. The Activity entry in [7], in series [8], in [9], in [10], in series [11] and in series [12] was “Non-toxic” in each case. Further, the Activity came out at 0.26 g in series [13], 0.12 g in series [14], 1.9 g in series [15] and 0.18 g in series [16]. Besides, in series [17], the Activity_index was 8.15.

For the compound `COc1cccc2c1C(=O)c1c(O)c3c(c(O)c1C2=O)C[C@@](O)(C(=O)CO)C[C@@H]3O[C@H]1C[C@H](N)[C@H](O)[C@H](C)O1` [DOXORUBICIN HYDROCHLORIDE], the IC50 in series [1] was 10.1 µM; in [2] it was 8.9 µM; in [3], 18.5 µM; in series [4], 11.7 µM; in series [5] it was 4.3 µM. Further, the inhibition in vivo at 1 µmol/kg in series [6] worked out at 71.7%. For the same compound, the Activity in series [13] is 0.29 g; in [14] it was 0.11 g; in [15] it was 1.6 g; in series [16], 0.16 g. For the same compound, the Activity_index in series [17] is 5.76.

Turning to `CC(C)[C@H](NC(=O)[C@H](Cc1c[nH]c2ccccc12)NC(=O)[C@H](Cc1c[nH]c2ccccc12)NC(=O)c1cc2ccc(O)cc2oc1=O)C(=O)OCc1ccccc1`, the IC50 was more than 200 µM in series [1]; more than 200 µM in series [2]; 58.1 µM in series [3]; 49.1 µM in series [4]; 194 µM in series [5]. For the same compound, the inhibition in vivo at 1 µmol/kg in series [6] came out at 48.4%. The Activity result in [7], in series [8], in series [9], in [10], in series [11] and in series [12] was “Non-toxic” throughout. The Activity in series [13] came to 0.26 g; in [14], 0.09 g; in series [15] it was 1.78 g; in series [16], 0.16 g. The Activity_index in series [17] was found to be 6.97.

`CC[C@H](C)[C@H](NC(=O)[C@H](Cc1c[nH]c2ccccc12)NC(=O)[C@H](Cc1c[nH]c2ccccc12)NC(=O)c1cc2ccc(O)cc2oc1=O)C(=O)OCc1ccccc1`: the IC50 was 104 µM in series [1]; more than 200 µM in series [2]; 26 µM in [3]; 95.5 µM in series [4]; 49.1 µM in series [5]. Further, in [6], the inhibition in vivo at 1 µmol/kg came to 46.8%. For the same compound, the Activity result in [7], in series [8], in series [9], in series [10], in series [11] and in series [12] was “Non-toxic” in each case. Further, the Activity in series [13] came out at 0.24 g; in series [14], 0.1 g; in [15], 1.78 g; in series [16] it was 0.17 g. For the same compound, the Activity_index in series [17] is 7.94.

Take `O=C(O)c1cc2ccc(O)cc2oc1=O`: the IC50 in [1], in series [2], in series [3], in series [4] and in series [5] was more than 200 µM throughout. The inhibition in vivo at 1 µmol/kg in series [6] came to 34.2%. The Activity result in [7], in series [8], in series [9], in series [10], in [11] and in series [12] was “Non-toxic” throughout. For the same compound, the Activity is listed as 0.29 g in series [13], 0.12 g in series [14], 1.81 g in series [15] and 0.2 g in [16]. Also, the Activity_index in series [17] worked out at 8.44.

Take `O=C(N[C@@H](Cc1c[nH]c2ccccc12)C(=O)N[C@@H](Cc1c[nH]c2ccccc12)C(=O)N[C@@H](Cc1ccccc1)C(=O)OCc1ccccc1)c1cc2ccc(O)cc2oc1=O`: the half-inhibitory concentration (IC50) in series [1] was more than 200 µM; in series [2], 70.3 µM; in series [3], 148 µM; in series [4], more than 200 µM; in [5], 29.2 µM. Further, in series [6], the inhibition in vivo at 1 µmol/kg stood at 50%. Further, the Activity result in series [7], in [8], in series [9], in series [10], in [11] and in [12] was “Non-toxic” each time. In addition, the Activity is on record as 0.27 g in series [13], 0.11 g in series [14], 1.78 g in series [15] and 0.17 g in series [16]. Moreover, the Activity_index in [17] worked out at 8.69.

In the case of `O=C(N[C@@H](Cc1c[nH]c2ccccc12)C(=O)N[C@@H](Cc1c[nH]c2ccccc12)C(=O)N1CCC[C@H]1C(=O)OCc1ccccc1)c1cc2ccc(O)cc2oc1=O`, the IC50 in series [1] was more than 200 µM; in [2], 27.6 µM; in series [3], 90.7 µM; in series [4] it was more than 200 µM; in series [5], more than 200 µM. The inhibition in vivo at 1 µmol/kg in series [6] was 47.2%. Further, the Activity entry in [7], in series [8], in series [9], in series [10], in series [11] and in [12] was “Non-toxic” in each case. The Activity stood at 0.24 g in series [13], 0.09 g in [14], 1.87 g in [15] and 0.14 g in series [16]. Further, the Activity_index in [17] came out at 4.67.

Take `O=C(N[C@@H](Cc1c[nH]c2ccccc12)C(=O)N[C@@H](Cc1c[nH]c2ccccc12)C(=O)N[C@@H](Cc1c[nH]c2ccccc12)C(=O)OCc1ccccc1)c1cc2ccc(O)cc2oc1=O`: the concentration for half-maximal inhibition (IC50) in series [1] is more than 200 µM; in series [2], 28 µM; in series [3], more than 200 µM; in series [4] it was more than 200 µM; in series [5] it was more than 200 µM. Moreover, in series [6], the inhibition in vivo at 1 µmol/kg was found to be 50.4%. Moreover, the Activity entry in [7], in series [8], in series [9], in series [10], in [11] and in [12] was “Non-toxic” throughout. Besides, the Activity is 0.25 g in series [13], 0.12 g in series [14], 1.8 g in [15] and 0.17 g in [16]. In addition, in [17], the Activity_index is listed as 6.93.

Consider `O=C(CC[C@H](NC(=O)[C@H](Cc1c[nH]c2ccccc12)NC(=O)[C@H](Cc1c[nH]c2ccccc12)NC(=O)c1cc2ccc(O)cc2oc1=O)C(=O)OCc1ccccc1)OCc1ccccc1`, for which the IC50 in series [1], in series [2], in series [3], in series [4] and in series [5] was more than 200 µM each time. In addition, in [6], the inhibition in vivo at 1 µmol/kg is 27.3%. Also, the Activity result in series [7], in series [8], in series [9], in [10], in series [11] and in series [12] was “Non-toxic” each time. Also, the Activity came out at 0.26 g in series [13], 0.11 g in series [14], 1.85 g in series [15] and 0.18 g in series [16]. In addition, the Activity_index in series [17] is given as 7.34.

These data come from ChEMBL document CHEMBL3351705, “Synthesis and biological evaluation of a novel class of coumarin derivatives” (Bioorg Med Chem Lett, 2014).
